A short description of assay [1]: (§1) Inhibition of NADPH oxidase in human HUVEC assessed as inhibition of superoxide anion generation by cytochrome-C reduction assay. The essentials: (§2)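 HUVEC (10^5 cells/mL) in phenol red-free DMEM, 10 min at 37°C. LDL (100 μg/mL) activates oxidase. Compound 0–1000 μM with NADPH 100 μM and cytochrome c 250 μM, ±SOD 200 μg/mL, 30 min at room temperature. A550 read. Superoxide taken from the SOD-inhibitable difference using ε 18.7 cm−1mM−1; triplicate.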

The species entered for assay [2] is Homo sapiens. The description is as §1. The gist of the method:
as §2

The species named for assay [3] is Homo sapiens. The assay is described as follows: Inhibition of NADPH oxidase in human HUVEC assessed as inhibition of superoxide anion generation up to 1 mM by DHE staining confocal microscopy. The gist of the method:
(§3)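 HUVEC in phenol red-free DMEM exposed to compound 0–1 mM for 2 h, washed twice in PBS, resuspended in fresh DMEM. NADPH oxidase activated with PMA (1 μM) for 30 min, then DHE (3 μM) for 30 min, then NADPH (100 μM); kept in dark. Oxyethidium red fluorescence imaged by confocal microscopy, qualitative.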

Assay [4] can be described thus: Inhibition of p47phox/p22phox interaction by ELISA. On the technique in general: ELISA stands for enzyme-linked immunosorbent assay.
For assay [5], the species on record is Homo sapiens. The assay is described as follows: Inhibition of NADPH oxidase in human HUVEC assessed as inhibition of superoxide anion generation by DHE staining confocal microscopy. The gist of the method: as §3

The structures appear in SMILES notation. The source made the active and inactive calls. The rule behind the calls is not given here.

As for `COc1cc(C(C)=O)ccc1O` [APOCYNIN], the IC50 (in general, the concentration that inhibits the measured activity by half) amounted to 1090 µM in assay [1] and 61000 µM in assay [4]. In addition, the logIC50 worked out at 3.04 in the assay listed under Homo sapiens [2] and 4.78 in assay [4]. Besides, in the assay filed under Homo sapiens [3], the outcome was inactive.

As to `COC1=CC(C(C)=O)=C/C(=C2\C(=O)C(OC)=C(c3cc(C(C)=O)cc(OC)c3O)C(C(C)=O)=C2O)C1=O`, the IC50 in assay [1] was 0.03 µM; in assay [4] it was 1.6 µM. For the same compound, the logIC50 in the assay listed under Homo sapiens [2] is -1.51; in assay [4], 0.2. The outcome in the assay listed under Homo sapiens [5] was Active.

The values are drawn from ChEMBL document CHEMBL1154082, “Inhibition of human vascular NADPH oxidase by apocynin derived oligophenols” (Bioorg Med Chem, 2009).
